In experiment [1] the target is Serine/threonine-protein kinase PAK 2 (Homo sapiens) (UniProt Q13177). The experiment can be described thus: Inhibition of PAK2 assessed as residual activity at 10 uM. In short, it runs like this: (§1)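 Panel screen by radioactive kinase assay at a single inhibitor concentration. Score is the percent activity remaining relative to DMSO controls (100%).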
Experiment [2] deals with Ribosomal protein S6 kinase alpha-1 (Homo sapiens) (UniProt Q15418). The experiment in a line: Inhibition of RSK1 assessed as residual activity at 10 uM. In outline: as §1
Experiment [3] is described as follows: Inhibition of VEGFR assessed as residual activity at 10 uM. In outline: as §1
Experiment [4] concerns the target MAP kinase-interacting serine/threonine-protein kinase 1 (Homo sapiens) (UniProt Q9BUB5). The experiment can be described thus: Inhibition of MNK1 assessed as residual activity at 10 uM. In short, it runs like this: as §1
The target in experiment [5] is Tyrosine-protein kinase Yes (Homo sapiens) (UniProt P07947). The experiment in a line: Inhibition of YES1 assessed as residual activity at 10 uM. In outline: as §1
The nature of experiment [6]: Inhibition of PKA assessed as residual activity at 10 uM. In outline:
as §1

Experiment [7] addresses Mitogen-activated protein kinase kinase kinase 9 (Homo sapiens) (UniProt P80192). The experiment can be described thus: Inhibition of MLK1 assessed as residual activity at 10 uM. In short, it runs like this: as §1
The target of experiment [8] is Calcium/calmodulin-dependent protein kinase kinase 2 (Homo sapiens) (UniProt Q96RR4). The experiment can be described thus: Inhibition of CAMKKbeta assessed as residual activity at 10 uM. In outline:
(§2)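 Kinase panel screen run as a radioactive activity assay at single compound concentration. Score reported as percent activity remaining relative to DMSO controls (100%).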

For experiment [9], the target named is Calcium/calmodulin-dependent protein kinase type 1 (Homo sapiens) (UniProt Q14012). The experiment in a line: Inhibition of CAMK1 assessed as residual activity at 10 uM. In short, it runs like this:
as §2

Experiment [10] concerns the target Serine/threonine-protein kinase pim-1 (Homo sapiens) (UniProt P11309). The experiment can be described thus: Inhibition of PIM1 assessed as residual activity at 10 uM. In short, it runs like this:
as §1

Experiment [11] has as its target Glycogen synthase kinase-3 beta (Homo sapiens) (UniProt P49841). The experiment in a line: Inhibition of GSK3-beta assessed as residual activity at 10 uM. In outline: as §2
The target in experiment [12] is MAP kinase-interacting serine/threonine-protein kinase 2 (Homo sapiens) (UniProt Q9HBH9). The experiment can be described thus: Inhibition of MNK2 assessed as residual activity at 10 uM. In short, it runs like this:
as §1

The target in experiment [13] is Mitogen-activated protein kinase 11 (Homo sapiens) (UniProt Q15759). The experiment can be described thus: Inhibition of p38beta assessed as residual activity at 10 uM. In short, it runs like this: as §1
In experiment [14] the target is MAP kinase-activated protein kinase 3 (Homo sapiens) (UniProt Q16644). The experiment in a line: Inhibition of MAPKAPK3 assessed as residual activity at 10 uM. In outline: as §2
The target in experiment [15] is Serine/threonine-protein kinase pim-2 (Homo sapiens) (UniProt Q9P1W9). The experiment can be described thus: Inhibition of PIM2 assessed as residual activity at 10 uM. In short, it runs like this: as §1
In experiment [16] the target is Serine/threonine-protein kinase PLK1 (Homo sapiens) (UniProt P53350). The experiment in a line: Inhibition of PLK1 assessed as residual activity at 10 uM. In short, it runs like this:
as §1

The target of experiment [17] is T1, MAP/microtubule affinity-regulating kinase 4 (Homo sapiens) (UniProt Q96L34).
T1 sequence (whole entry): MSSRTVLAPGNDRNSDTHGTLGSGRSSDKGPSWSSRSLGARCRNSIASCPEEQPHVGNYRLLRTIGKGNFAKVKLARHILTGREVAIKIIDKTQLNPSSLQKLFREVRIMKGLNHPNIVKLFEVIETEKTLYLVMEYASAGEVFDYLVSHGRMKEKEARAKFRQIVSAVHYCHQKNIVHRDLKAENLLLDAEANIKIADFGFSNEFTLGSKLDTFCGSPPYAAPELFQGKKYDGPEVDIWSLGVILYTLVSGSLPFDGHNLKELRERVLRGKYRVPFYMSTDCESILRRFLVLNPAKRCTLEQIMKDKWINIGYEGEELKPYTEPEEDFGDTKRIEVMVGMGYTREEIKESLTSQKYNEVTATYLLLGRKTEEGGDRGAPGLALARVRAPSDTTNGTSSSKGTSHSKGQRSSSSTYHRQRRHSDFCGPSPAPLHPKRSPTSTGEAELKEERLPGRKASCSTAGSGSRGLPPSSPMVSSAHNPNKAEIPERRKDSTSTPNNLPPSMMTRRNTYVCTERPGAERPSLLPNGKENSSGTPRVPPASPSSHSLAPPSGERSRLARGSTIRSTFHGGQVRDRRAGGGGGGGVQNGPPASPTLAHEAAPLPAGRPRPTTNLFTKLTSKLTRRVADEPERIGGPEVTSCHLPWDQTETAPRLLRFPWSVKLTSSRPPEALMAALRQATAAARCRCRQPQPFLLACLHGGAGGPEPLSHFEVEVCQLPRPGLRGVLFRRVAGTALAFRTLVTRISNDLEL
The experiment can be described thus: Inhibition of MARK4 assessed as residual activity at 10 uM. In outline: as §2

Experiment [18] in a line: Inhibition of AMPK assessed as residual activity at 10 uM. In outline: as §2
For experiment [19], the target named is Maternal embryonic leucine zipper kinase (Homo sapiens) (UniProt Q14680). The experiment can be described thus: Inhibition of MELK assessed as residual activity at 10 uM. In outline: as §2
In experiment [20] the target is T2, Serine/threonine-protein kinase STK11 (Homo sapiens) (UniProt Q15831).
T2 sequence (whole entry): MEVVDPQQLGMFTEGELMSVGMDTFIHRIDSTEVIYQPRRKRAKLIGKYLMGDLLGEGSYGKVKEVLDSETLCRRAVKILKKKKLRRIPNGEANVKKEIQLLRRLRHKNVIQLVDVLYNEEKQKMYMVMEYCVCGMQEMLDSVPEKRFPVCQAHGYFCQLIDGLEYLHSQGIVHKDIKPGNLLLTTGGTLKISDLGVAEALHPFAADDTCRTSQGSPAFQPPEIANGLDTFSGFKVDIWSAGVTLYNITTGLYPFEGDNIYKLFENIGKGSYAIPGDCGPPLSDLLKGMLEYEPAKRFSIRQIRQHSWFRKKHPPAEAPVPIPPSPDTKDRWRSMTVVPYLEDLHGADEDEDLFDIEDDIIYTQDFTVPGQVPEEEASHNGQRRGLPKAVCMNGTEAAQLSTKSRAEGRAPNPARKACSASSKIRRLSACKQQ
The experiment in a line: Inhibition of LKB1 assessed as residual activity at 10 uM. In outline: as §2

The target in experiment [21] is Ribosomal protein S6 kinase alpha-3 (Homo sapiens) (UniProt P51812). The experiment in a line: Inhibition of RSK2 assessed as residual activity at 10 uM. In outline:
as §1

Chain of Serine/threonine-protein kinase pim-2 (Homo sapiens) (Q9P1W9 whole entry, looked up): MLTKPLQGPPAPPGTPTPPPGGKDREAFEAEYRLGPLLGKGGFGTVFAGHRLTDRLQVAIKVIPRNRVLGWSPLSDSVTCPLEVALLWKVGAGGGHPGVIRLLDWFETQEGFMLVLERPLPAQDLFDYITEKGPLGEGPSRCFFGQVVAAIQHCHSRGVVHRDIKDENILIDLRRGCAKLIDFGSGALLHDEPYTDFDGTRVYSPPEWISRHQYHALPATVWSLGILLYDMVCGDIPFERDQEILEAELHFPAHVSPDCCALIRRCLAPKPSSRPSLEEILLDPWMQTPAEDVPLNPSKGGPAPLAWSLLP
Chain of Maternal embryonic leucine zipper kinase (Homo sapiens) (Q14680 whole entry, looked up): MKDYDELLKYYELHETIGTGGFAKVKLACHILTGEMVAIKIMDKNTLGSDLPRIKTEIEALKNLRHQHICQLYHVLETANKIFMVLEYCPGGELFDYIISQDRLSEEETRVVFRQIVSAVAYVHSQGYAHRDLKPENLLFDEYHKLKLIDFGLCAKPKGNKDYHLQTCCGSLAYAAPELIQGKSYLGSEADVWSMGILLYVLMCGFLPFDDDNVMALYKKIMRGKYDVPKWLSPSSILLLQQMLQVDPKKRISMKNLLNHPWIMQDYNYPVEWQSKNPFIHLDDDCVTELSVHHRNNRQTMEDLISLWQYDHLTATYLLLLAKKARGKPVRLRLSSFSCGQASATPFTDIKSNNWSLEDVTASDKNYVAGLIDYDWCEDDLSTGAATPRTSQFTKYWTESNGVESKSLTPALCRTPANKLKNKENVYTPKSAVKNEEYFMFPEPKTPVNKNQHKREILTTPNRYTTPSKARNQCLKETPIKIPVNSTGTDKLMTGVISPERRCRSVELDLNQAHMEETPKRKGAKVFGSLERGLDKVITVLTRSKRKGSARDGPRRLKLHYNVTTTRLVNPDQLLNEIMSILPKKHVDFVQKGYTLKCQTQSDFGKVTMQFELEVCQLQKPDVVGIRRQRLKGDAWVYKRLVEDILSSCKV
Chain of Glycogen synthase kinase-3 beta (Homo sapiens) (P49841 whole entry, looked up): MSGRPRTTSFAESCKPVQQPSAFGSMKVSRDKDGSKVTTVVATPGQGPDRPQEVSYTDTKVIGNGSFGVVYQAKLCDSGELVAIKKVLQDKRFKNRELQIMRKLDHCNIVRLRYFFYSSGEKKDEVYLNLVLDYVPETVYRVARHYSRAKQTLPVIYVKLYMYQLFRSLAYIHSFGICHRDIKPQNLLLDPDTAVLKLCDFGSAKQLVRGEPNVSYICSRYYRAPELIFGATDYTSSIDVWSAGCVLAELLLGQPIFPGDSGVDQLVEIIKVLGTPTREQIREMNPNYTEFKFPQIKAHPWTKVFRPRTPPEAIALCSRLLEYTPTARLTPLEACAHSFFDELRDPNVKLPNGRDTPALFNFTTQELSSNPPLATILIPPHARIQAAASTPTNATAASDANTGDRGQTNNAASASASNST
Chain of Mitogen-activated protein kinase 11 (Homo sapiens) (Q15759 whole entry): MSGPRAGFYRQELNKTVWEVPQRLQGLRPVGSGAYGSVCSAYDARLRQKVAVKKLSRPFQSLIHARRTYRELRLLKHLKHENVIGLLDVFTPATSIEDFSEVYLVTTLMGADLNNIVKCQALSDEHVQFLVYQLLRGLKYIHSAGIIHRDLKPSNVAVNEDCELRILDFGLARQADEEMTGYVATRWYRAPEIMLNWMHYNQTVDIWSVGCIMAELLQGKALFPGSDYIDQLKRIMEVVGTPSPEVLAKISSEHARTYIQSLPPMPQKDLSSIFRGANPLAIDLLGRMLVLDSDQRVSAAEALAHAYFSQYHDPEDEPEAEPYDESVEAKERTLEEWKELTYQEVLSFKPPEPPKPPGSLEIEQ
Chain of Calcium/calmodulin-dependent protein kinase kinase 2 (Homo sapiens) (Q96RR4 2-588 limits assumed): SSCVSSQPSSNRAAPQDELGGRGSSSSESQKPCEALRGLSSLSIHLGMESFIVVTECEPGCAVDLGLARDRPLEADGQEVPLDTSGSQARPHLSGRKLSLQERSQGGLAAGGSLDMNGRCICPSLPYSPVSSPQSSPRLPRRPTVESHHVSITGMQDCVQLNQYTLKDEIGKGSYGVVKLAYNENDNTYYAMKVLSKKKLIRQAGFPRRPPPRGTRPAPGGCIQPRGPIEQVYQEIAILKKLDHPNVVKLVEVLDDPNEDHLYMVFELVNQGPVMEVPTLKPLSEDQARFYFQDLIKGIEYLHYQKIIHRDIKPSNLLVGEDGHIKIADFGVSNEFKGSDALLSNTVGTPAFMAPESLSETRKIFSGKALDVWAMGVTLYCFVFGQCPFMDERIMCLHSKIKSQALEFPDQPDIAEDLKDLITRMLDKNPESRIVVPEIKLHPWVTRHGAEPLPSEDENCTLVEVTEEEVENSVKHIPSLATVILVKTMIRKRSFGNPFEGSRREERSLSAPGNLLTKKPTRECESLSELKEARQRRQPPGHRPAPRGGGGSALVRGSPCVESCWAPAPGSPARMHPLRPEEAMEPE
Chain of Serine/threonine-protein kinase PLK1 (Homo sapiens) (P53350 whole entry): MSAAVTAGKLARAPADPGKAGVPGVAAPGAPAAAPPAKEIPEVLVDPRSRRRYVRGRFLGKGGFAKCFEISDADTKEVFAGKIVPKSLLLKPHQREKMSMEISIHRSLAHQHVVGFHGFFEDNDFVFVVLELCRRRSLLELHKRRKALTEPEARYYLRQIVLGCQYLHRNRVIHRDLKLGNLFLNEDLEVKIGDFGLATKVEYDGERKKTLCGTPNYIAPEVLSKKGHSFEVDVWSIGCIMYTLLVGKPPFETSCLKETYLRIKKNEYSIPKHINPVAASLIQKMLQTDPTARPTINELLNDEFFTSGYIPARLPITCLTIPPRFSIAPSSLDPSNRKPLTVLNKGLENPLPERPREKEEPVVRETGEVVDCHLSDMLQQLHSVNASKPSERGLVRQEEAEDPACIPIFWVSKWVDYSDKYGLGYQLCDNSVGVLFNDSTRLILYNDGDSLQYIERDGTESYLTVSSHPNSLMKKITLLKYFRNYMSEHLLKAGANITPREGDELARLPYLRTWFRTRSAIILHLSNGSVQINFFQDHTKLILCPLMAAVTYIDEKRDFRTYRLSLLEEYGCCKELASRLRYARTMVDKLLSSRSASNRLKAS
Chain of MAP kinase-activated protein kinase 3 (Homo sapiens) (Q16644 whole entry, looked up): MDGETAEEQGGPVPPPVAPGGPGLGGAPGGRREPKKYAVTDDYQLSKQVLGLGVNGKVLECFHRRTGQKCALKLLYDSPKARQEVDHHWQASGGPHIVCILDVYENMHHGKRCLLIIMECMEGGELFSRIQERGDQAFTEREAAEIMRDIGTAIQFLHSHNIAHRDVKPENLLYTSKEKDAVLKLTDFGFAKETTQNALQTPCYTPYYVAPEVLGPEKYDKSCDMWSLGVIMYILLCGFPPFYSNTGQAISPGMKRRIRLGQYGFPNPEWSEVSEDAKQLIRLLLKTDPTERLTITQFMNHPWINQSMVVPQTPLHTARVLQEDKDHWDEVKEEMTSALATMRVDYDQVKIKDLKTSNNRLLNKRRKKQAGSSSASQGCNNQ
Chain of MAP kinase-interacting serine/threonine-protein kinase 1 (Homo sapiens) (Q9BUB5 whole entry, looked up): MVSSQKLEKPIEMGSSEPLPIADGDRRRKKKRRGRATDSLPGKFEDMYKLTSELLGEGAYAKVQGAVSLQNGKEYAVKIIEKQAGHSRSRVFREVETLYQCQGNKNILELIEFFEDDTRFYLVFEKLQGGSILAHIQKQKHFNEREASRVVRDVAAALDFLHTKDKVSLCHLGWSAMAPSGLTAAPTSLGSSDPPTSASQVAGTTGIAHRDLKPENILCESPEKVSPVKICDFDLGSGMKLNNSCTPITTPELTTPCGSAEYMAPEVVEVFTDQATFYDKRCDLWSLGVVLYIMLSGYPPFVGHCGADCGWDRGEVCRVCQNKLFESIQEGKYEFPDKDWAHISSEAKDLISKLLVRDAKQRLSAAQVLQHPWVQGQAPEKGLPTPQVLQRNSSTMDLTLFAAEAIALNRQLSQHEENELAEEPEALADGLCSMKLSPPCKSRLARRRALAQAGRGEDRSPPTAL
Chain of MAP kinase-interacting serine/threonine-protein kinase 2 (Homo sapiens) (Q9HBH9 whole entry, looked up): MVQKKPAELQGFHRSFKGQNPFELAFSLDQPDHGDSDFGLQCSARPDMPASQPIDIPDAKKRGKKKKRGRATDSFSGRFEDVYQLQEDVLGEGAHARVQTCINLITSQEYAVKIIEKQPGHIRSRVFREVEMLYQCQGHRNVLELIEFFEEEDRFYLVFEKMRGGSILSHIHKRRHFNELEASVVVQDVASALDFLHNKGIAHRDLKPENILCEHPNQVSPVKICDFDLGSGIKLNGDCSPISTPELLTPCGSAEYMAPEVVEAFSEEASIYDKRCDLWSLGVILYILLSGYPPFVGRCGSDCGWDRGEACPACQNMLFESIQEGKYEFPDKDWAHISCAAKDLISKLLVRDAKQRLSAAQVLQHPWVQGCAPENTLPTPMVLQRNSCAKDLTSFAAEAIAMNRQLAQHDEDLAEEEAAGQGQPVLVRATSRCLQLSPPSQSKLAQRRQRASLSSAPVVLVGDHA
Chain of Calcium/calmodulin-dependent protein kinase type 1 (Homo sapiens) (Q14012 whole entry, looked up): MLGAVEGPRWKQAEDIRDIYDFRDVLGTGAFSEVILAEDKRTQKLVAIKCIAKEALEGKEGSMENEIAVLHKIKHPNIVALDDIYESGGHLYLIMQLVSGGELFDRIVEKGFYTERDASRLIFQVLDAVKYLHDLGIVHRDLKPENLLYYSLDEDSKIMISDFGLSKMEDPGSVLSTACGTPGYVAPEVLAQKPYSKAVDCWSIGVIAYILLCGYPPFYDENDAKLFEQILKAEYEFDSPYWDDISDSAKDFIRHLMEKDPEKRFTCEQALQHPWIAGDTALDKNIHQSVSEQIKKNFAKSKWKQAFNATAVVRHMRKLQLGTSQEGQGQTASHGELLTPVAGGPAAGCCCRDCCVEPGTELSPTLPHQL
Chain of Serine/threonine-protein kinase pim-1 (Homo sapiens) (P11309 whole entry, looked up): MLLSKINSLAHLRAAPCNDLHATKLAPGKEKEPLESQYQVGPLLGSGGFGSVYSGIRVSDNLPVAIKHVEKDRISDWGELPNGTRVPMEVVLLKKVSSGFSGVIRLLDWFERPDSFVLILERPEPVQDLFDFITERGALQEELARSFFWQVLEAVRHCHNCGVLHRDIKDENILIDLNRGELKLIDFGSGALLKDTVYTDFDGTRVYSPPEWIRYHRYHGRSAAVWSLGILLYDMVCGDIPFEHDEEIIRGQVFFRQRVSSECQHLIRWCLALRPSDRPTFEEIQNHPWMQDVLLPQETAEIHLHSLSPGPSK

On to `CN1CCN(CCC(=O)Nc2ccc3c(C#N)cnc(Nc4cccc(Br)c4)c3c2)CC1`, for which the Activity amounted to 90% in [1]; 84% in experiment [2]; 88% in experiment [3]; 95% in [4]; 36% in experiment [5]; 100% in experiment [6]. The Activity in experiment [7] turned out to be 91%; in experiment [8], 87%; in [9], 14%; in [10], 73%; in experiment [11], 100%; in [12], 85%. For the same compound, the Activity was 100% in [13]; 91% in experiment [14]; 92% in experiment [15]; 86% in [16]; 100% in experiment [17]; 77% in experiment [18]. Besides, the figures for the Activity in [19], in experiment [20] and in experiment [21] were 89%, 100% and 71%, respectively.
For the compound `CN(C)CCCC(=O)Nc1ccc2c(C#N)cnc(Nc3cccc(Br)c3)c2c1`, the Activity in experiment [1] was found to be 80%; in experiment [2], 84%; in experiment [3] it was 87%; in [4], 82%; in [5] it was 36%; in experiment [6], 100%. The Activity in experiment [7] was 87%; in experiment [8], 92%; in [9] it was 15%; in experiment [10], 68%; in [11] it was 100%; in experiment [12] it was 100%. The Activity amounted to 100% in experiment [13]; 96% in [14]; 89% in experiment [15]; 69% in experiment [16]; 100% in [17]; 79% in experiment [18]. Also, the Activity in [19] stood at 80%; in [20], 100%; in [21], 82%.
For `CN(C)C/C=C/C(=O)Nc1ccc2c(C#N)cnc(Nc3cccc(Br)c3)c2c1`, the Activity in [1] was determined as 81%; in [2], 79%; in experiment [3], 74%; in [4], 61%; in [5], 32%; in [6], 100%. Besides, the Activity in experiment [7] was 82%; in experiment [8], 91%; in [9], 25%; in [10] it was 73%; in experiment [11], 78%; in experiment [12] it was 92%. Further, the Activity worked out at 95% in [13]; 75% in experiment [14]; 89% in experiment [15]; 84% in experiment [16]; 82% in experiment [17]; 86% in experiment [18]. Also, the Activity in experiment [19] was 75%; in experiment [20], 99%; in experiment [21], 87%.

Source of the values: ChEMBL document CHEMBL1641579, “Synthesis and biological evaluation of 7-substituted-1-(3-bromophenylamino)isoquinoline-4-carbonitriles as inhibitors of myosin light chain kinase and epidermal growth factor receptor” (Bioorg Med Chem, 2011).
